Active and inactive are the calls of the source.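 How the source made its calls, unless noted: active means GFP response above 150% of the DMSO level; inconclusive means fewer than 70 events counted for a yeast strain; inactive means the rest.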
Key:
[1] = RPL19A-GFP modulators, yeast TOR pathway, confirmation, cell-based, S. cerevisiae, flow cytometry, cherry picks, mother/daughter gates (AID 2270;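 active means GFP response below 50% of the DMSO control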); settings: S. cerevisiae RPL19A-GFP strain, 3 h, at 10 µM, stronger effect = lower value, 100 = same GFP as DMSO wells
[2] = LAP4-GFP expression modulators in yeast, confirmation, cell-based, cherry picks, flow cytometry, mother/daughter gates (AID 2271;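 active means GFP response above 150% of the DMSO control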;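 further: ratio of sample to DMSO plate mean so 100% equals DMSO level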); settings: S. cerevisiae LAP4-GFP strain, 3 h, at 10 µM, stronger effect = higher value, 100 means same as DMSO control
In short: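 material = Alexa 633-stained baker's yeast GFP-fusion strain | amount = 0.2 OD600 cells | schedule = 30 °C, 3 h compound incubation, rotating | signal = GFP by flow cytometry | measure = per-gate (all, mother, daughter) GFP response vs DMSO | controls = positive rapamycin (400 ng/mL), negative DMSO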

[3] = modulators of MEP2-GFP levels in yeast, confirmation, S. cerevisiae, flow cytometry GFP, cherry picks (AID 2272;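 active means GFP response above 150% of the DMSO control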;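 further: ratio of well signal to plate DMSO mean so 100% equals DMSO level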); settings: S. cerevisiae MEP2-GFP strain, 3 h, at 10 µM, stronger effect = higher value
[4] = AGP1-GFP expression modulators, hit retest, confirmation, cell-based, flow cytometry, S. cerevisiae, cherry picks (AID 2273);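 further: median GFP channel fluorescence over the whole cell population gate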; settings: S. cerevisiae AGP1-GFP strain, 3 h, at 10 µM
[5] = modulators of CIT2-GFP expression in yeast, confirmation, S. cerevisiae, GFP fusion, cherry picks, mother/daughter gates (AID 2274); settings: S. cerevisiae CIT2-GFP strain, flow cytometry, 3 h, at 10 µM, stronger effect = higher value
[6] = measured here: daughter cell gate
[7] = measured here: mother cell gate
[8] = measured here: daughter cell gate response
[9] = measured here: mother cell gate response

Structure (SMILES) | GFP response vs DMSO [1] | GFP response vs DMSO [1, 6] | GFP response vs DMSO [1, 7] | GFP response relative to DMSO [2] | GFP response relative to DMSO [2, 8] | GFP response relative to DMSO [2, 9] | GFP response vs DMSO [3] | GFP response, % of DMSO [4] | GFP response, % of DMSO [5] | GFP response, % of DMSO [5, 6] | GFP response, % of DMSO [5, 7]
COc1ccc(N/N=C(\C#N)C(N)=O)cc1 | 83.7% (inactive) | 64.6% | 83.7% | 166% (active) | 136% | 185% | 141% (inactive) | 125% (inactive) | 136% (inactive) | 114% | 135%
C/C(=N/NC(=O)c1ccc(C(C)(C)C)cc1)c1ccccn1 | 110% (inactive) | 107% | 101% | 231% (active) | 197% | 209% | 126% (inactive) | 90% (inactive) | 112% (inactive) | 115% | 98.2%
O=C(CN1CCCC1)Nc1cc(C(F)(F)F)cc(C(F)(F)F)c1 | 101% (inactive) | 110% | 100% | 98.9% (inactive) | 102% | 98.4% | 68.3% (inactive) | 102% (inactive) | 98.6% (inactive) | 99.3% | 97.1%
CCNC(=O)/C(C#N)=C/c1c(N2CC(C)OC(C)C2)nc2ccccn2c1=O (stereo not given) | 97.8% (inactive) | 99.3% | 98.1% | 99.5% (inactive) | 102% | 99.4% | 99% (inactive) | 106% (inactive) | 103% (inactive) | 103% | 104%
CCOc1cc(/C=C2\C(=N)N3N=C(S(=O)(=O)CC)SC3=NC2=O)ccc1OC(=O)c1ccco1 | 104% (inactive) | 104% | 105% | 89% (inactive) | 92.5% | 90.1% | 104% (inactive) | 100% (inactive) | 115% (inactive) | 113% | 113%
COc1cc(NC(=O)c2cccc(C)c2)ccc1NC(=O)c1cc2ccccc2o1 | 102% (inactive) | 103% | 102% | 103% (inactive) | 102% | 103% | 99% (inactive) | 104% (inactive) | 103% (inactive) | 106% | 103%
C=CCn1c(=O)c(C(=O)NCCc2ccccc2)c(O)c2ccccc21 | 98.4% (inactive) | 98.9% | 100% | 90.2% (inactive) | 89.6% | 91.9% | 96.2% (inactive) | 102% (inactive) | 99.7% (inactive) | 99.1% | 101%
Cc1c(C)c2ccc(OCC(=O)NCCCn3ccnc3)cc2oc1=O | 97.8% (inactive) | 97.4% | 98.5% | 96.7% (inactive) | 96% | 96.1% | 105% (inactive) | 97.6% (inactive) | 101% (inactive) | 101% | 101%
CCc1ccc(C(=O)COC(=O)c2n[nH]c3ccccc23)cc1 | 95.8% (inactive) | 97.3% | 94% | 102% (inactive) | 101% | 104% | 101% (inactive) | 101% (inactive) | 101% (inactive) | 97.6% | 102%
O=C(CSc1nnc(C2COc3ccccc3O2)o1)N1CCCC1 (stereo not given) | 97.8% (inactive) | 98.6% | 98.7% | 94.9% (inactive) | 98.2% | 95.1% | 98.8% (inactive) | 103% (inactive) | 112% (inactive) | 111% | 112%
CCN(CC)N=Nc1[nH]nc2nc(C)cc(C)c12 | 127% (inactive) | 103% | 118% | 120% (inactive) | 102% | 116% | 137% (inactive) | 120% (inactive) | 133% (inactive) | 123% | 134%
CCN1CCN(C(=O)C2CCN(c3nnc(C)c4c(C)n(-c5ccc(C)cc5)nc34)CC2)CC1 | 97.2% (inactive) | 96.5% | 97.8% | 102% (inactive) | 101% | 101% | 104% (inactive) | 106% (inactive) | 99.3% (inactive) | 102% | 98%
COC(=O)Nc1c(-c2ccccc2)nc2ccc(C)cn12 | 101% (inactive) | 98.7% | 102% | 96.2% (inactive) | 97.2% | 98.3% | 102% (inactive) | 103% (inactive) | 104% (inactive) | 101% | 107%
O=C(CSCc1cccc(Br)c1)N=Nc1c(O)[nH]c2ccccc12 | 76.9% (inactive) | 67.8% | 73% | 126% (inactive) | 102% | 126% | 124% (inactive) | 137% (inactive) | 130% (inactive) | 110% | 129%
COc1ccc(/C=N/Nc2nnc(C)n2N)cc1OC(C)=O | 99.5% (inactive) | 100% | 99% | 94.2% (inactive) | 96.5% | 92.6% | 104% (inactive) | 102% (inactive) | 104% (inactive) | 104% | 103%
COc1ccc(C2CC(c3c(-c4ccccc4)c4cc(Cl)ccc4[nH]c3=O)=NN2S(C)(=O)=O)cc1 (stereo not given) | 100% (inactive) | 99.1% | 102% | 99.2% (inactive) | 97.6% | 97.2% | 100% (inactive) | 99.9% (inactive) | 99.7% (inactive) | 101% | 99.7%
Cc1ccccc1C(=O)Nc1ccccc1 | 96.4% (inactive) | 94.9% | 97.4% | 96.7% (inactive) | 97.6% | 97.2% | 96.2% (inactive) | 100% (inactive) | 101% (inactive) | 103% | 102%
COc1ccc(NC(=O)COC(=O)c2ccco2)c([N+](=O)[O-])c1 | 99.5% (inactive) | 98.5% | 96.7% | 103% (inactive) | 99.3% | 102% | 108% (inactive) | 98.9% (inactive) | 99.3% (inactive) | 92.7% | 98%
Cc1sc(NC(=O)c2ccco2)nc1-c1ccccc1 | 93.8% (inactive) | 92.2% | 93.6% | 111% (inactive) | 105% | 113% | 102% (inactive) | 89.5% (inactive) | 102% (inactive) | 98.1% | 101%
O=S(=O)(Nc1ccc(Br)cc1)c1cccc2nonc12 | 97.4% (inactive) | 97.5% | 98.3% | 96.5% (inactive) | 95% | 95.6% | 99.5% (inactive) | 93.8% (inactive) | 97.8% (inactive) | 98.3% | 95.6%
Cc1c(NC2=C(Cl)C(=O)N(c3ccccc3)C2=O)c(=O)n(-c2ccccc2)n1C | 93.5% (inactive) | 97.3% | 95.2% | 97.7% (inactive) | 104% | 99.5% | 99.5% (inactive) | 103% (inactive) | 104% (inactive) | 108% | 96.8%
O=C1c2ccsc2SCCN1Cc1cccc(F)c1 | 96% (inactive) | 95.7% | 96.8% | 103% (inactive) | 102% | 104% | 92.6% (inactive) | 89.9% (inactive) | 87.2% (inactive) | 90.2% | 84.6%
CCN(CC)S(=O)(=O)c1cccc(C(=O)NCC(c2ccccc2)N(C)C)c1 (stereo not given) | 99.7% (inactive) | 102% | 98.5% | 110% (inactive) | 111% | 106% | 106% (inactive) | 104% (inactive) | 104% (inactive) | 106% | 98%
Cc1ccc2[nH]cc(/C=C/c3cc[n+](C)cc3)c2c1 | 106% (inactive) | 106% | 105% | 153% (active) | 156% | 154% | 170% (inactive) | 116% (inactive) | 147% (inactive) | 156% | 140%
CC(=O)Nc1ccc(NC(=O)c2nc(S(=O)(=O)Cc3ccccc3)ncc2Cl)cc1 | 98.5% (inactive) | 99.8% | 96.9% | 106% (inactive) | 105% | 105% | 110% (inactive) | 96.8% (inactive) | 100% (inactive) | 101% | 99.3%
Cc1ccc(S(=O)(=O)NCC23C=CC(O2)C2C(=O)N(c4ccccc4)C(=O)C23)cc1 (stereo not given) | 98.4% (inactive) | 98.9% | 98.7% | 96.7% (inactive) | 97.6% | 97.2% | 102% (inactive) | 99.9% (inactive) | 105% (inactive) | 105% | 104%
CC1=NNC(=O)/C1=C\c1cn(-c2ccccc2)nc1-c1ccc(Cl)cc1 | 97.6% (inactive) | 98.3% | 98.5% | 107% (inactive) | 101% | 114% | 101% (inactive) | 105% (inactive) | 97.2% (inactive) | 96.8% | 95.7%
Cc1cc(NCCN2CCOCC2)n2nc(C)c(-c3ccccc3)c2n1 | 98.8% (inactive) | 99.1% | 97.4% | 100% (inactive) | 95% | 99.5% | 102% (inactive) | 95.2% (inactive) | 92.1% (inactive) | 94.6% | 91%
CCOc1ccccc1NC(=O)c1nc(S(=O)(=O)Cc2cccc(C)c2)ncc1Cl | 101% (inactive) | 100% | 101% | 101% (inactive) | 102% | 103% | 100% (inactive) | 101% (inactive) | 97.8% (inactive) | 96.5% | 98.7%
CCOC(=O)c1ccc(NC(=O)CCc2nc(-c3cccc(C)c3)no2)cc1 | 97.8% (inactive) | 98.5% | 98.8% | 102% (inactive) | 101% | 101% | 106% (inactive) | 95.8% (inactive) | 102% (inactive) | 102% | 99.1%

Source: PubChem BioAssay
